Experimental findings from ChEMBL document CHEMBL1138257, “Synthesis and biological evaluation of a fluorine-18 derivative of dasatinib” (J Med Chem, 2007) are described below.

The nature of series [1]: cells. The following applies: Homo sapiens, M-07e.
The test system of another series is K562. In words: cells. The settings on record: Homo sapiens.
The nature of series [2]: cells. The settings on record: Homo sapiens.
Series [3] has as its target Receptor-type tyrosine-protein kinase FLT3 (Homo sapiens) (UniProt P36888). In words: Inhibition of FLT3. The following applies: concentration not given here.
The target of series [4] is T1, Tyrosine-protein kinase Tec (Homo sapiens) (UniProt P42680).
T1 sequence (whole entry): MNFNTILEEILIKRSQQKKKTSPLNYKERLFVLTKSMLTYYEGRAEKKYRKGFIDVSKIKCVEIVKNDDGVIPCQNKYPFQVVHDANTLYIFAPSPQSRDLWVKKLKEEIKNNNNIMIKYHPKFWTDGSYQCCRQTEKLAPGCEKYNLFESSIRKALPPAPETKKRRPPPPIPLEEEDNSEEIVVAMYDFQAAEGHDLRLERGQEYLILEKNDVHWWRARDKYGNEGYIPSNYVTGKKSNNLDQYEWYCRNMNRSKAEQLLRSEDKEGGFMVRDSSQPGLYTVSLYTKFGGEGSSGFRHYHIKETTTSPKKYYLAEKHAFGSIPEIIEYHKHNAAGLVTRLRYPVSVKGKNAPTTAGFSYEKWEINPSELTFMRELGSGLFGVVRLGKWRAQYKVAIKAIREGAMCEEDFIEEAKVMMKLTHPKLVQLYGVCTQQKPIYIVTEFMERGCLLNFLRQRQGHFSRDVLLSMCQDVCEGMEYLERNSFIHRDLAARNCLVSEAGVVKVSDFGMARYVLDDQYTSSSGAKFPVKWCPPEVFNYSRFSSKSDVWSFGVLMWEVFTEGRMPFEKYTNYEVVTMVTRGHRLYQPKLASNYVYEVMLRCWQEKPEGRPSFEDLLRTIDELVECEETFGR
In words: Inhibition of TEC at 10 nM. An outline of the steps: (§1)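 Part of a 21-kinase inhibition panel, tested at a single inhibitor concentration of 10 nM.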

Series [5] deals with Mus musculus. In words: Toxicity in B6D2F1 mouse at 0.1 mg/kg, iv. It is filed as organism-based. On the set-up: dose 0.1 mg/kg, route intravenous. The following applies: in vivo.
For series [6], the target named is Proto-oncogene tyrosine-protein kinase Src (Homo sapiens) (UniProt P12931). The following applies: 10 nM.
Series [7] has as its target Ephrin type-A receptor 2 (Homo sapiens) (UniProt P29317). As to the kind of experiment: Inhibition of EphA2 at 10 nM. The essentials:
as §1

For series [8], the target named is T2, Ephrin type-B receptor 4 (Homo sapiens) (UniProt P54760).
T2 sequence (whole entry): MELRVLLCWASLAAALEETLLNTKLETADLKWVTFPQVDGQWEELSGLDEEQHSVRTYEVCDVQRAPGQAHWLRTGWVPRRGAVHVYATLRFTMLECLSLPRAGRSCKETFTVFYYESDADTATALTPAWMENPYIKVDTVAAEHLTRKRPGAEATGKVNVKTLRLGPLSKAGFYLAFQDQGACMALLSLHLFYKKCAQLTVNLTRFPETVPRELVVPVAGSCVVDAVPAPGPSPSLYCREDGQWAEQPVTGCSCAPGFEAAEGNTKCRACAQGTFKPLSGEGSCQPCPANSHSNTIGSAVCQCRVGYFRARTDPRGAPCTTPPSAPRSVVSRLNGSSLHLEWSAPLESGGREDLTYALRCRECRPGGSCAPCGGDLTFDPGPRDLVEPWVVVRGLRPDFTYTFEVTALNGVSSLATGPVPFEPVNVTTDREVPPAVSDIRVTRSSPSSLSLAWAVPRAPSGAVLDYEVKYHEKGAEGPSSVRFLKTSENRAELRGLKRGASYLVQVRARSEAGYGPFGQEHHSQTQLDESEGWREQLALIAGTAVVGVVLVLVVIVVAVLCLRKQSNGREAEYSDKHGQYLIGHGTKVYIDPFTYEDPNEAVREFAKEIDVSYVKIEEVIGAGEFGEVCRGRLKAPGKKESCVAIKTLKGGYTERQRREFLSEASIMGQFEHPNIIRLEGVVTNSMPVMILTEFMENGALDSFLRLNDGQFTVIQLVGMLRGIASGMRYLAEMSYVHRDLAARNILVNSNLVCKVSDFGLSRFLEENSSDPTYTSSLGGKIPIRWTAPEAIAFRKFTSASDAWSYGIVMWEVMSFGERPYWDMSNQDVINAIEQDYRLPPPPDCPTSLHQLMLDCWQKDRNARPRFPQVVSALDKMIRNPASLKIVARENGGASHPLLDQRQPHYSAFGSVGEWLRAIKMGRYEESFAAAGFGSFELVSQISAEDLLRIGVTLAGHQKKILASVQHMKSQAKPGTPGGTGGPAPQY
As to the kind of experiment: Inhibition of EphB4 at 10 nM. The essentials:
as §1

The target in series [9] is T3, Tyrosine-protein kinase JAK3 (Homo sapiens) (UniProt P52333).
T3 sequence (whole entry): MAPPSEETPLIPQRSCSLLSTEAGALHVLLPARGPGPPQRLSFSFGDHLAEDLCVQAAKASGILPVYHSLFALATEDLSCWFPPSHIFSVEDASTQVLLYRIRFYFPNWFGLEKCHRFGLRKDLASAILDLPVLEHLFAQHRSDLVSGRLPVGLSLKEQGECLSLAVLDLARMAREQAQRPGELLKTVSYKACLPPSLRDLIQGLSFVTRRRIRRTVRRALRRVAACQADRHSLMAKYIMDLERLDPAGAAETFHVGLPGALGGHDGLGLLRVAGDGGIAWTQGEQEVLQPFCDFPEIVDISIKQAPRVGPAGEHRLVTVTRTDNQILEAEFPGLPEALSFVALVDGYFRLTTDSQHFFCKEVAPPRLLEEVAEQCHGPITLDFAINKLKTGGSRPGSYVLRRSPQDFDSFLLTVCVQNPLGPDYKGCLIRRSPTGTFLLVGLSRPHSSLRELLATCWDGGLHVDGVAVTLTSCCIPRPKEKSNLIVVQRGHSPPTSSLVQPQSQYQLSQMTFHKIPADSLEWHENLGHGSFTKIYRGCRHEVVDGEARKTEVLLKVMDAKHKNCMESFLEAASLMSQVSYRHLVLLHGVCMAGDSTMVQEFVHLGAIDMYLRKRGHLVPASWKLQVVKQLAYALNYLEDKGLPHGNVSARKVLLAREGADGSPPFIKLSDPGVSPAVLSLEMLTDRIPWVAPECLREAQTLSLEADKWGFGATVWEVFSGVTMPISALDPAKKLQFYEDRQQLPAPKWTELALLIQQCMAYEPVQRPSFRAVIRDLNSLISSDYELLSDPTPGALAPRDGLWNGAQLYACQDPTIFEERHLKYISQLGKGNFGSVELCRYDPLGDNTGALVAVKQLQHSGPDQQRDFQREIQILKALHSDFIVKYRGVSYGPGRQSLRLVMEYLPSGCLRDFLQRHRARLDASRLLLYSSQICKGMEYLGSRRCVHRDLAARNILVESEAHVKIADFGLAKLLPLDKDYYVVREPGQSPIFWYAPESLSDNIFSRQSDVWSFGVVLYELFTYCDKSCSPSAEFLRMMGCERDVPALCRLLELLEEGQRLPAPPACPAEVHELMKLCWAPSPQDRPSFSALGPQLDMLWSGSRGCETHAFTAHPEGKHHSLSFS
As to the kind of experiment: Inhibition of JAK3 at 10 nM. The essentials:
(§2)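 Single-concentration test at 10 nM within a panel of 21 kinases.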

Series [10] concerns the target Activated CDC42 kinase 1 (Homo sapiens) (UniProt Q07912). In words: Inhibition of ACK at 10 nM. The essentials:
as §2

Series [11] concerns the target T4, Tyrosine-protein kinase receptor TYRO3 (Homo sapiens) (UniProt Q06418).
T4 sequence (whole entry): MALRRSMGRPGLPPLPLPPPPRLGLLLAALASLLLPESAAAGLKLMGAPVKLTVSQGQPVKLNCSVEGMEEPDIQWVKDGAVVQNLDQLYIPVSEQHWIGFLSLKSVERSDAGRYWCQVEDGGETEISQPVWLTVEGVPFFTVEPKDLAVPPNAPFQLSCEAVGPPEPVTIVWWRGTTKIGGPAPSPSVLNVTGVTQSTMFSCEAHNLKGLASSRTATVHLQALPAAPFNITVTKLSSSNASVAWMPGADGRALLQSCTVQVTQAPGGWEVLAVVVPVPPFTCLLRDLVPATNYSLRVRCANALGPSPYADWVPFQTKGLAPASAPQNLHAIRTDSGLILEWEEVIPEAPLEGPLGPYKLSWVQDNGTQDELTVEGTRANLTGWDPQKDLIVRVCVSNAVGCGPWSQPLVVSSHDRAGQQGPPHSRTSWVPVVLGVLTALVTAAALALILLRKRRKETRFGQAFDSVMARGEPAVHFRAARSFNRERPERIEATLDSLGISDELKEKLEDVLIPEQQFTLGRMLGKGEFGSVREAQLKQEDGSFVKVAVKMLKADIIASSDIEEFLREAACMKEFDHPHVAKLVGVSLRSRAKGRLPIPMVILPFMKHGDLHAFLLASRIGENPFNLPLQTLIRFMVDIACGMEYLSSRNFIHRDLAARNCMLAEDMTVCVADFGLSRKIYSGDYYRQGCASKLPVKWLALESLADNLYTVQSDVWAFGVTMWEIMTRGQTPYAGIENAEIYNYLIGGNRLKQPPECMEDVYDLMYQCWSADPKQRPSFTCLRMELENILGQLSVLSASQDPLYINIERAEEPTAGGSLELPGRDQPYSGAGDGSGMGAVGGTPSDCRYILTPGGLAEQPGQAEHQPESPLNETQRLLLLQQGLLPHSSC
In words: Inhibition of TYRO3 at 10 nM. The essentials: as §2

The target in series [12] is Tyrosine-protein kinase CSK (Homo sapiens) (UniProt P41240). In words: Inhibition of CSK at 10 nM. An outline of the steps:
as §1

Series [13] addresses Hepatocyte growth factor receptor (Homo sapiens) (UniProt P08581). In words: Inhibition of Met kinase at 10 nM. An outline of the steps: as §1
The target of series [14] is Platelet-derived growth factor receptor alpha (Homo sapiens) (UniProt P16234). As to the kind of experiment: Inhibition of PDGFRalpha at 10 nM. The essentials:
as §1

Series [15] addresses Vascular endothelial growth factor receptor 2 (Homo sapiens) (UniProt P35968). As to the kind of experiment: Inhibition of KDR at 10 nM. An outline of the steps: as §1
In series [16] the test system is Mus musculus. As to the kind of experiment: Biodistribution in tumor of human K562 cells xenografted iv dosed mouse. It is filed as ADME, organism-based. The settings on record: in vivo. An outline of the steps: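 Three athymic mice carried subcutaneous K562 xenografts in the right shoulder. [18F] tracer (14 ± 1 MBq, 375 ± 25 µCi) was formulated in 5% BSA in saline, sterile filtered and given by tail vein. MicroPET imaging started 60 min post-injection with a 15 min exposure. Tumor uptake was expressed as % injected dose by region-of-interest analysis.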
For orientation: Xenograft models place foreign cells or tissue in a host animal.

Sequence of Activated CDC42 kinase 1 (Homo sapiens) (Q07912 whole entry, looked up): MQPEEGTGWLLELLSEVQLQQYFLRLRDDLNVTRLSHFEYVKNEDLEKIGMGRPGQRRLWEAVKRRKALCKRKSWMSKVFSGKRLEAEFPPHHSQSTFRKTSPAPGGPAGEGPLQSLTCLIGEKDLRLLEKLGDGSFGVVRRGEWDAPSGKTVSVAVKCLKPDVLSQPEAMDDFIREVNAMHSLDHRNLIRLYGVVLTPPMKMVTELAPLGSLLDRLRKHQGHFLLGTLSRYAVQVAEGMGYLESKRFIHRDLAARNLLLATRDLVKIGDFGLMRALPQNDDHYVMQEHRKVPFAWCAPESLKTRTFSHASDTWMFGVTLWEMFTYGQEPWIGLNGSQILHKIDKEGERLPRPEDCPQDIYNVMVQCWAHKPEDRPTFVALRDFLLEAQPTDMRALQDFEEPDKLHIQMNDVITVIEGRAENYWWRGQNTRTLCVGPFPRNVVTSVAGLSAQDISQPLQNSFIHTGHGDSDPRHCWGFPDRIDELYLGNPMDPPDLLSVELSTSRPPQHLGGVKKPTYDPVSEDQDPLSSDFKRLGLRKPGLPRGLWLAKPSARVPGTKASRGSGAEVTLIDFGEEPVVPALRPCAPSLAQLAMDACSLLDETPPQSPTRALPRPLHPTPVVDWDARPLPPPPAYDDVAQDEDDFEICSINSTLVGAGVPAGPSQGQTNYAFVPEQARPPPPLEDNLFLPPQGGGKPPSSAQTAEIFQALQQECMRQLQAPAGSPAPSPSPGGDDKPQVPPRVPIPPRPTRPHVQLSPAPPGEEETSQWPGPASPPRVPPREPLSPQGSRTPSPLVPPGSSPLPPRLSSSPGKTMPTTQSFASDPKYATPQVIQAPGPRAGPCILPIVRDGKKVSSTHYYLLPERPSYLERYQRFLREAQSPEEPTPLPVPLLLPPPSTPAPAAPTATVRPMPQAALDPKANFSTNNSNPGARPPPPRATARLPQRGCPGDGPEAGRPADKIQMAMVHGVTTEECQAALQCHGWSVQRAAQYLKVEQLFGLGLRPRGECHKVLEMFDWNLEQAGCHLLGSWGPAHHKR
Sequence of Tyrosine-protein kinase CSK (Homo sapiens) (P41240 2-450 limits assumed): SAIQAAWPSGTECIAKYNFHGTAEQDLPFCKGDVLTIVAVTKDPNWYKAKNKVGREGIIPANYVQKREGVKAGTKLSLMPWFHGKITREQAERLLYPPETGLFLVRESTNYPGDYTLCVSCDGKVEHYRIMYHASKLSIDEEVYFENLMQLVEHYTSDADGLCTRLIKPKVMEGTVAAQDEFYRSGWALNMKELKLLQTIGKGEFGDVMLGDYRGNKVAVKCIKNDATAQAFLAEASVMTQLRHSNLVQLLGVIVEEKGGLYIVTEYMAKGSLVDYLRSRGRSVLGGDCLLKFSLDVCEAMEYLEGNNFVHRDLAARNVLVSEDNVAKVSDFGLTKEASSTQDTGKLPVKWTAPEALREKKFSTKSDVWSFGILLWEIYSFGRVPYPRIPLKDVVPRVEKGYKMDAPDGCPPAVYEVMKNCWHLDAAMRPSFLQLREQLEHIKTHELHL
Sequence of Ephrin type-A receptor 2 (Homo sapiens) (P29317 whole entry): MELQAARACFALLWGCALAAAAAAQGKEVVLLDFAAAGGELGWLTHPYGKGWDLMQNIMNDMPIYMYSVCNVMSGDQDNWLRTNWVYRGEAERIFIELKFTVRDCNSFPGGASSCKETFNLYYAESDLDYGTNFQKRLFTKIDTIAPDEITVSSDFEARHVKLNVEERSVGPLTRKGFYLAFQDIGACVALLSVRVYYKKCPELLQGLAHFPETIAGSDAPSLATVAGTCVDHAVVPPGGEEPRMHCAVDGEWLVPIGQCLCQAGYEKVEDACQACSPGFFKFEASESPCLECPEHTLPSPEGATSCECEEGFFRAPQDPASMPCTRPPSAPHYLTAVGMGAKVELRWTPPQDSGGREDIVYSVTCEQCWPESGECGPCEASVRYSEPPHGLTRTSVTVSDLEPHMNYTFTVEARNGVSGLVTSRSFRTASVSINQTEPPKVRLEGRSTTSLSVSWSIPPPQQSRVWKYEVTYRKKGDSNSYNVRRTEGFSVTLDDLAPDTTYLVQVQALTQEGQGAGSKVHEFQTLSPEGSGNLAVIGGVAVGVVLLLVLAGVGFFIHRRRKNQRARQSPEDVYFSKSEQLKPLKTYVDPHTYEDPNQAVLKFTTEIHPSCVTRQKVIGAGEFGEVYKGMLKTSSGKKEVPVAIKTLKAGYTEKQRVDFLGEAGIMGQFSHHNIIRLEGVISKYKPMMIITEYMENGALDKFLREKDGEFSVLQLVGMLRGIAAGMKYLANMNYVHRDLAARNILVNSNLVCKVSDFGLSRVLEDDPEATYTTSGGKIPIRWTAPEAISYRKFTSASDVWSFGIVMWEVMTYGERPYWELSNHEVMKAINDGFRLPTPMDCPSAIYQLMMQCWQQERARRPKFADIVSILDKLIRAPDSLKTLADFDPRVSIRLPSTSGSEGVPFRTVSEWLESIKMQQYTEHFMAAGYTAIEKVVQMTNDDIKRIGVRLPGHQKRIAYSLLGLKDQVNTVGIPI
Sequence of Platelet-derived growth factor receptor alpha (Homo sapiens) (P16234 whole entry): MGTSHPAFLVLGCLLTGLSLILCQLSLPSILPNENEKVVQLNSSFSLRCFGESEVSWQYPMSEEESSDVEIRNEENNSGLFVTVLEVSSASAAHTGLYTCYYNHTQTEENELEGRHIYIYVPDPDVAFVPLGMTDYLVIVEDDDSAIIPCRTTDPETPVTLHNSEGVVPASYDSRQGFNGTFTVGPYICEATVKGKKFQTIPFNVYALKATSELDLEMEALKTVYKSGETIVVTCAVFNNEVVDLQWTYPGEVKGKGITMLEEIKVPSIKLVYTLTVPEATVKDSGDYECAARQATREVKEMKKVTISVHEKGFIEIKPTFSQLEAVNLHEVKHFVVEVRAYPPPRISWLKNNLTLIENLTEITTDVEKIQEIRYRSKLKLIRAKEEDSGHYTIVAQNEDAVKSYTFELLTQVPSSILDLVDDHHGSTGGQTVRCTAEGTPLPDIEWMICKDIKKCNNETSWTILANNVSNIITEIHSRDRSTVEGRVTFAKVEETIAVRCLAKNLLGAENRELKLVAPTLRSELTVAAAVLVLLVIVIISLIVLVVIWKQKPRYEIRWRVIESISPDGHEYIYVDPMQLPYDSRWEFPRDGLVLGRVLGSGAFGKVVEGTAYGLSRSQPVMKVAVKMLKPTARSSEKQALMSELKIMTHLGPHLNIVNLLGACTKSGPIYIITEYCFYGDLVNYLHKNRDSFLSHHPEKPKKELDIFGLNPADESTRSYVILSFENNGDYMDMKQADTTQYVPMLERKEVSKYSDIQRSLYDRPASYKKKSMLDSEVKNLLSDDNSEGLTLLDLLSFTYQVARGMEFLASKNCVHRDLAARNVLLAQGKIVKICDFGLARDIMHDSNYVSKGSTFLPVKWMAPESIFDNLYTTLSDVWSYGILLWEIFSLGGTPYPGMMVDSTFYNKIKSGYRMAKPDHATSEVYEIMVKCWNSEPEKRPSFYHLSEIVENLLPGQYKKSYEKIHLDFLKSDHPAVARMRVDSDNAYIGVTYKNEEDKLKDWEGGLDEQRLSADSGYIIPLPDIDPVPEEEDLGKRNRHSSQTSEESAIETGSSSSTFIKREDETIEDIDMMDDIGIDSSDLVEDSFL
Sequence of Hepatocyte growth factor receptor (Homo sapiens) (P08581 whole entry): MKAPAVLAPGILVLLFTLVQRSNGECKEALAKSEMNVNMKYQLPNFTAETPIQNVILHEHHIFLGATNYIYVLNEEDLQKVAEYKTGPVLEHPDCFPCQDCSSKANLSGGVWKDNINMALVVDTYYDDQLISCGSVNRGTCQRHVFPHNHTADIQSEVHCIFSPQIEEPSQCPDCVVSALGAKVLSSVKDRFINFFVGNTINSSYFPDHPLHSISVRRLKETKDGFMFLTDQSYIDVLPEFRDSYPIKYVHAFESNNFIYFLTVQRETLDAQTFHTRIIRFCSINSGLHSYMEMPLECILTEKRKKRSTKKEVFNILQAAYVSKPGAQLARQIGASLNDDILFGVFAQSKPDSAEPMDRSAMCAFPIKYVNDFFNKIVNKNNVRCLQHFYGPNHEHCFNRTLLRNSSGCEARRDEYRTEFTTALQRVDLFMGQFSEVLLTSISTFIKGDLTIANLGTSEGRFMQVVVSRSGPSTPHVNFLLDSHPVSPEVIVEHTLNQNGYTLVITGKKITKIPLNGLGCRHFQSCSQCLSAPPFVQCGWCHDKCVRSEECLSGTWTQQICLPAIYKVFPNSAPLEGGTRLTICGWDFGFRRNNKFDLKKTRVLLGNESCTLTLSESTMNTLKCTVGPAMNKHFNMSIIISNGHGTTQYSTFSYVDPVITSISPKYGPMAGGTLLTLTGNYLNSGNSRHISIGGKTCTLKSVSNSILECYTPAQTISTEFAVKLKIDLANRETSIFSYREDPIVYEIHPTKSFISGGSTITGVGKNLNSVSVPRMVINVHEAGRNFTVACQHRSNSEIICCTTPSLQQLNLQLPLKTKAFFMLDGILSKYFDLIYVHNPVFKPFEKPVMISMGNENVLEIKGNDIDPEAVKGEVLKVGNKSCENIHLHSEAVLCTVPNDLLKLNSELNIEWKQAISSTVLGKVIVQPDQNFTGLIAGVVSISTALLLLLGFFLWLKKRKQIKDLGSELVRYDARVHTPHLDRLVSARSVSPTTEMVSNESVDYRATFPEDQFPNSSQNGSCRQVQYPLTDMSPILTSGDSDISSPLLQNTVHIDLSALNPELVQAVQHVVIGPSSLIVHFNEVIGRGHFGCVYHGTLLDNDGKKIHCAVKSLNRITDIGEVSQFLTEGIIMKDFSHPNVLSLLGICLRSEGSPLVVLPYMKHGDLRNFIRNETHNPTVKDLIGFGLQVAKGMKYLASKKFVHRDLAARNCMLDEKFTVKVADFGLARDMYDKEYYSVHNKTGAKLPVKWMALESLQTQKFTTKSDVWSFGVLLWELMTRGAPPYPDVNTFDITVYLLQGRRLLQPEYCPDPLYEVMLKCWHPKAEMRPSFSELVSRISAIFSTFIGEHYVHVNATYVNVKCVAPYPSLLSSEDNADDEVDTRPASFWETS

For `Cc1nc(Nc2ncc(C(=O)Nc3c(C)cccc3Cl)s2)cc(N2CCN(CCO)CC2)n1` [DASATINIB], the IC50 was determined as 1.2 nM in “cells [1]”, 1 nM in the series on K562 and 0.07 nM in “cells [2]”.
For the molecule `Cc1nc(Nc2ncc(C(=O)Nc3c(C)cccc3Cl)s2)cc(N2CCN(CCF)CC2)n1`, the inhibition in [3] was 0.3%; in series [4], 98.1%; in [6] it was 97.5%; in series [7] it was 98.1%; in [8], 97%; in [9] it was 16%. Also, the inhibition is 83.1% in [10]; 23.1% in series [11]; 95.2% in [12]; 7.2% in [13]; 86% in series [14]; -5.6% in [15]. Also, the Activity result in the series with Mus musculus [5] is given as “Non-toxic”. Further, the IC50 worked out at 1.1 nM in the series “cells [1]”, 1.1 nM with K562 and 0.1 nM in “cells [2]”.
`Cc1nc(Nc2ncc(C(=O)Nc3c(C)cccc3Cl)s2)cc(N2CCN(CC[18F])CC2)n1` displayed a Drug uptake in the series on Mus musculus [16] of 1.1%.
As to `CN[C@@H]1C[C@H]2O[C@@](C)([C@@H]1OC)n1c3ccccc3c3c4c(c5c6ccccc6n2c5c31)C(=O)NC4`, the inhibition in [3] came to 96.4%; in [4] it was 92.5%; in series [6], 89.8%; in series [7] it was 92.6%; in series [8] it was 94.1%; in [10], 96.4%. Further, the inhibition in [11] was found to be 95.3%; in series [12], 89.3%; in series [13] it was 90%; in [14] it was 88.4%.

As usually defined, the IC50 is the midpoint of a concentration-inhibition curve. The term inhibition denotes the drop in the measured response relative to a control, in per cent.
